Entries after “also recorded” stand apart in the source; their conditions may differ. Read-outs that look alike come from different tables or passages of the source.

The text below walks through data of paper PMC6233868 (Journal of nuclear medicine : official publication, Society …, 2016).

Series [1] has as its target T1, hNIS (Homo sapiens, UniProt Q92911).
T1 sequence (Q92911 1-643): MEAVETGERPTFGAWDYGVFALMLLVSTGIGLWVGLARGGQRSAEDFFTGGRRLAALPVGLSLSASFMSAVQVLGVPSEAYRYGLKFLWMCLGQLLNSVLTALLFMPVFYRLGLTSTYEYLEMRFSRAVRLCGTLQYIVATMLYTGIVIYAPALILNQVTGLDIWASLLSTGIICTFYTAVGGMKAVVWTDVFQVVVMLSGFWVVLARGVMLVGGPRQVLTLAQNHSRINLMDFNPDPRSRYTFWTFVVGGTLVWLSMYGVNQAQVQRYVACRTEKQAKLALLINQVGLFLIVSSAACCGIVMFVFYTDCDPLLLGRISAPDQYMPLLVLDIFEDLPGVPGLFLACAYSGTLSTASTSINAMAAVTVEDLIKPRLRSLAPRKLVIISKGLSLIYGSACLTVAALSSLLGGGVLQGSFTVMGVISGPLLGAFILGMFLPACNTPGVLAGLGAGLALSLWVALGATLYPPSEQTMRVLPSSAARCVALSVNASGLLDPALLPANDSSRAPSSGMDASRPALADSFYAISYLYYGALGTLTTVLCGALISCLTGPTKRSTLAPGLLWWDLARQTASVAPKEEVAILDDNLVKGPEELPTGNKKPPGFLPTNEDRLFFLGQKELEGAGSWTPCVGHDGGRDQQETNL
Format: cell-based.

Series [2] deals with NIS. The conditions noted are these: read-out: IC50 for inhibition of [124I]I- uptake; cited from earlier work.
Series [3] deals with mouse thyroid. The settings on record: in vivo; cited from earlier work.
Series [4] deals with T1, hNIS. In kind it is cell-based. The settings on record: read-out: IC50, inhibition of [18F]SO3F- uptake; HCT116-C19 cells.
A short description of series [5]: ex vivo biodistribution in Balb/c mice. On the set-up: species or system mouse. The conditions noted are these: 2.25 h post-injection. Summed up:
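Female Balb/c mice (4-8 weeks) were pretreated 1 h before the radiotracer with NaClO4 (250 mg/kg i.p. in 0.9% NaCl) or with a saline sham. After the 2 h PET scan, mice were culled by cervical dislocation at 2.25 h post-injection. Thyroid was dissected under a microscope. Tissues were weighed and gamma-counted, giving %ID/g; n = 3, SD.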

The target of series [6] is T1, hNIS. Format: cell-based. The source holds these as a separate data set.
Series [7] in a line: human serum stability by TLC.
Series [8] has as its system HCT116 cells. The series can be described thus: [18F]SO3F- uptake in hNIS-negative parental HCT116 cells. Format: cell-based, human. The settings on record: presence or absence of NaClO4.
A short description of series [9]: stability of formulated tracer. In kind it is physicochemical.
Series [10] in a line: PET/CT imaging biodistribution in Balb/c mice. Format: in vivo, mouse. Put shortly: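 Female Balb/c mice (4-8 weeks) received NaClO4 (250 mg/kg i.p. in 0.9% NaCl) or an equal volume of saline 1 h before scanning. Dynamic PET ran for 2 h from <1 min after radiotracer injection, followed by CT. Data were corrected and binned into 5 min then 30 min frames. Manual ROIs were drawn at a 10% max-count threshold and reported as %ID (whole body minus tail) and %ID/g.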

Where [11] appears, read: read-out: IC50, inhibition of [99mTc]TcO4- uptake via hNIS.
Where [12] appears, read: read-out: IC50, inhibition of anion uptake via hNIS.
Where [13] appears, read: normal mice, PET time-activity curves.

Regarding `F[B-](F)(F)F` [BF4^-, tetrafluoroborate], the half-maximal inhibitory concentration (IC50) in series [1] (setting [11]) was 290 to 4500 nM.
As for `[O-][Cl+3]([O-])([O-])O` [ClO4^-, perchlorate], the half-maximal inhibitory concentration (IC50) in series [2] is 100 nM.
Regarding `I` [I^-, iodide], the IC50 was 2700 to 4700 nM in series [1] (setting [11]) and over 2700 nM in [1] (setting [12]).
For `O=S(=O)(O)F` [SO3F^-, fluorosulfate], the IC50 in [1] (setting [11]) is 550 to 560 nM; in series [1] (setting [12]), 560 nM; in series [4], 1600 nM. The “inhibition of radioiodide uptake in mouse thyroid” value in [3] was “inhibit radioiodide uptake”.
As to `[O]=[Tc](=[O])(=[O])[OH]` [TcO4^-, pertechnetate], the IC50 in [1] (setting [11]) amounted to 70 nM.
On to `O=S(=O)(O)F` [[^18F]SO3F^-] [[^18F]Fluorosulfate], for which, in [5], the “bladder radioactivity (ex vivo)” value is 15 ± 14 %ID/g and the “bone uptake (ex vivo)” value was found to be 17 ± 3 %ID/g. In series [5] (mice administered NaClO4), the “bone uptake (ex vivo) with perchlorate” value is “not blocked”, the “salivary gland uptake (ex vivo) with NaClO4” value is on record as 2.6 ± 1.7 %ID/g, the “stomach uptake (ex vivo) with NaClO4” value is recorded as 3.0 ± 1.7 %ID/g and the “thyroid uptake (ex vivo) with NaClO4” value turned out to be 4.3 ± 4.6 %ID/g. In series [5] (without NaClO4), the “salivary gland uptake (ex vivo)” value was found to be 18 ± 4 %ID/g, the “stomach uptake (ex vivo)” value was 59 ± 10 %ID/g and the “thyroid uptake (ex vivo)” value was determined as 144 ± 71 %ID/g. In series [6], the “uptake of radiotracer in HCT116-C19 cells” value was “Specific, blockable hNIS-mediated uptake; also recorded: Significant uptake” and the “uptake of radiotracer in HCT116-C19 cells with NaClO4” value is “blocked”. The “RCP after incubation with human serum” value in [7] (4 h, TLC of supernatant after ethanol protein precipitation) is recorded as over 95%. Also, the “radioactivity associated with the protein pellet” value in [7] (human serum, ethanol precipitation) was “no significant radioactivity”. Further, the “uptake of radiotracer in parental HCT116 cells” value in series [8] is “No uptake; also recorded: absent”. In [9] (formulated tracer, room temperature, 4 h, IC and TLC), this molecule yielded an RCP after standing of over 95%. Besides, in series [9] (pH 3.0, 4 h), the “RCP under acidic conditions” value is listed as “similarly constant”. For the same molecule, the “bone %ID/g relative to that in thyroid” value in series [10] (30 min) is given as under 1%. The “time of maximum thyroid uptake” value in series [10] (PET, normal mice) came to 30 min. Moreover, in [10] (normal mice, 30 min), the “salivary gland uptake (PET)” value stood at 32 ± 9 %ID/g and the “thyroid uptake (PET)” value is 563 ± 140 %ID/g. For the same molecule, in series [10] (normal mice, 60 min), the “bone uptake (PET)” value came out at 3 ± 1 %ID/g. Besides, in series [10] (normal mice, 90 min), the “stomach uptake (PET)” value was 68 ± 21 %ID/g. Further, in series [10] (setting [13]), the “time at which stomach uptake reaches a plateau” value was “around 90 min”; the “time at which thyroid and salivary gland uptake reaches a plateau” value is 30 to 45 min.
